≈ marks a conversion by molar mass, not a printed value.
What was measured:
Staphylococcus aureus [1] = assay: Antimicrobial activity against oxacillin- and methicillin-resistant Staphylococcus aureus isolate Sa-OXA-R2 after 18 to 24 hrs by alamar blue assay; assay type: functional
Method in brief: (§1)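 Broth microdilution per NCCLS standard, Mueller-Hinton broth, 8-point twofold dilutions; exponentially growing cells at 5 10^5 cells/ml with compound, 18–24 h at 37 C; 20% Alamar blue added, fluorescence read; MIC90 taken as lowest concentration preventing at least 90% growth.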

Acinetobacter baumannii = assay: Antimicrobial activity against Acinetobacter baumannii ATCC 49139 after 18 to 24 hrs by alamar blue assay; assay type: functional; conditions: Acinetobacter baumannii, ATCC 49139; read-out: MIC
Method in brief: (§2)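 Broth microdilution per NCCLS in Mueller-Hinton broth, 8-point twofold dilutions, 384-well format. Exponential-phase cells at 5 × 10^5 cells/ml incubated with compound 18–24 h at 37 °C, then 20% Alamar blue added and fluorescence read. MIC90 taken as the lowest concentration preventing at least 90% bacterial growth.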

Staphylococcus aureus [2] = assay: Antimicrobial activity against methicillin-resistant Staphylococcus aureus isolate NTUH4722 after 18 to 24 hrs by alamar blue assay; assay type: functional; method in brief: as §1
Pseudomonas aeruginosa = assay: Antimicrobial activity against Pseudomonas aeruginosa ATCC 25619 after 18 to 24 hrs by alamar blue assay; assay type: functional; conditions: Pseudomonas aeruginosa, ATCC 25619; read-out: MIC; method in brief: as §2
Staphylococcus aureus [3] = assay: Antimicrobial activity against methicillin-resistant Staphylococcus aureus ATCC 33592 after 18 to 24 hrs by alamar blue assay; assay type: functional; conditions: Staphylococcus aureus, ATCC 33592; read-out: MIC; method in brief: as §1
Staphylococcus aureus [4] = assay: Antimicrobial activity against Staphylococcus aureus ATCC 29213 after 18 to 24 hrs by alamar blue assay
[5] = system: Stenotrophomonas maltophilia; assay: Antimicrobial activity against Stenotrophomonas maltophilia ATCC 13637 after 18 to 24 hrs by alamar blue assay; assay type: functional; conditions: Stenotrophomonas maltophilia, ATCC 13637; read-out: MIC; method in brief: as §2
Bacillus subtilis = assay: Antimicrobial activity against Bacillus subtilis ATCC 23857 after 18 to 24 hrs by alamar blue assay; assay type: functional; method in brief: as §2
[6] = system: Mycolicibacterium smegmatis; assay: Antimicrobial activity against Mycobacterium smegmatis BCRC 11565 after 18 to 24 hrs by alamar blue assay; assay type: functional; conditions: Mycolicibacterium smegmatis, BCRC 11565; read-out: MIC; method in brief: as §2
Serratia marcescens = assay: Antimicrobial activity against Serratia marcescens ATCC 14756 after 18 to 24 hrs by alamar blue assay; assay type: functional; conditions: Serratia marcescens, ATCC 14756; read-out: MIC; method in brief: as §2
Escherichia coli = assay: Antimicrobial activity against Escherichia coli ATCC […] after 18 to 24 hrs by alamar blue assay; assay type: functional; conditions: Escherichia coli; read-out: MIC; method in brief: as §2

Row | Structure (SMILES) | MIC (Staphylococcus aureus [1]) [µg/mL] | MIC (Acinetobacter baumannii) [µg/mL] | MIC (Staphylococcus aureus [2]) [µg/mL] | MIC (Pseudomonas aeruginosa) [µg/mL] | MIC (Staphylococcus aureus [3]) [µg/mL] | MIC (Staphylococcus aureus [4]) [µg/mL] | MIC [5] [µg/mL] | MIC (Bacillus subtilis) [µg/mL] | MIC [6] [µg/mL] | MIC (Serratia marcescens) [µg/mL] | MIC (Escherichia coli) [µg/mL]
1 | CCc1ccccc1NS(=O)(=O)c1ccc2c(c1)NC(=O)C(C)S2 (stereo not given) | 1 (≈ 2.76 µM) | > 256 | 32 (≈ 88.3 µM) | > 256 | 1 (≈ 2.76 µM) | 0.5 (≈ 1.38 µM) | > 256 | < 0.03 | > 64 | > 256 | > 256
2 | CCCC(NC(=O)Cc1c(C)c2cc3c(-c4ccc(Cl)cc4)coc3c(C)c2oc1=O)C(=O)O (stereo not given) | 1.25 (≈ 2.59 µM) | > 256 | 2.5 (≈ 5.19 µM) | > 256 | 2.5 (≈ 5.19 µM) | 1.25 (≈ 2.59 µM) | > 256 | > 64 | 1 (≈ 2.07 µM) | > 256 | > 256
3 | O=C(Nc1nnc(-c2ccccc2Cl)o1)c1cccc(C(F)(F)F)c1 | 0.5 (≈ 1.36 µM) | > 256 | 2 (≈ 5.44 µM) | > 256 | 0.5 (≈ 1.36 µM) | 1 (≈ 2.72 µM) | > 256 | 0.5 (≈ 1.36 µM) | 0.5 (≈ 1.36 µM) | > 256 | > 256
4 | O=C(Nc1ccc(Cl)cc1)c1cc(Br)cc(Br)c1O | 1 (≈ 2.47 µM) | 16 (≈ 39.5 µM) | 1 (≈ 2.47 µM) | 16 (≈ 39.5 µM) | 4 (≈ 9.87 µM) | 1 (≈ 2.47 µM) | 16 (≈ 39.5 µM) | < 0.03 | 0.5 (≈ 1.23 µM) | 16 (≈ 39.5 µM) | 8 (≈ 19.7 µM)
5 | CSc1ccccc1-c1nnc(NC(=O)c2nc3ccccc3s2)o1 | 4 (≈ 10.9 µM) | > 256 | 2 (≈ 5.43 µM) | > 256 | 2 (≈ 5.43 µM) | 4 (≈ 10.9 µM) | > 256 | 0.5 (≈ 1.36 µM) | 0.5 (≈ 1.36 µM) | > 256 | > 256
6 | O=C(Nc1cccc(-c2nc3ncccc3o2)c1)c1ccc([N+](=O)[O-])o1 | 2 (≈ 5.71 µM) | 12 (≈ 34.3 µM) | 2 (≈ 5.71 µM) | 128 (≈ 365 µM) | 4 (≈ 11.4 µM) | 4 (≈ 11.4 µM) | 32 (≈ 91.4 µM) | 0.06 (≈ 0.171 µM) | 0.5 (≈ 1.43 µM) | 32 (≈ 91.4 µM) | 256 (≈ 731 µM)
7 | O=C(Nc1nnc(-c2ccc(Cl)cc2)o1)c1ccc(C(F)(F)F)cc1 | 1.5 (≈ 4.08 µM) | > 256 | 1.5 (≈ 4.08 µM) | > 256 | 1.5 (≈ 4.08 µM) | 3 (≈ 8.16 µM) | > 256 | 0.5 (≈ 1.36 µM) | 0.5 (≈ 1.36 µM) | > 256 | > 256
8 | CCCCN(C)S(=O)(=O)c1ccc(C(=O)Nc2nnc(-c3cccc(OC)c3)o2)cc1 | 32 (≈ 72 µM) | > 256 | 16 (≈ 36 µM) | > 256 | 8 (≈ 18 µM) | 4 (≈ 9 µM) | > 256 | 0.5 (≈ 1.12 µM) | 0.5 (≈ 1.12 µM) | > 256 | > 256
9 | Cc1ccc(NS(=O)(=O)c2ccc3c(c2)NCC(C)C(=O)S3)c(C)c1 (stereo not given) | > 64 | > 256 | 16 (≈ 42.5 µM) | > 256 | 2 (≈ 5.31 µM) | 2 (≈ 5.31 µM) | > 256 | < 0.03 | > 64 | > 256 | > 256
10 | O=C(Nc1cc(Cl)c(Cl)c(Cl)c1)c1cc(Br)cc(Br)c1O | ≤ 0.03 | 16 (≈ 33.7 µM) | ≤ 0.03 | 16 (≈ 33.7 µM) | 0.06 (≈ 0.126 µM) | ≤ 0.03 | 16 (≈ 33.7 µM) | < 0.03 | 0.5 (≈ 1.05 µM) | 16 (≈ 33.7 µM) | 8 (≈ 16.9 µM)
11 | O=C(Nc1ccc2oc(-c3ccncc3)nc2c1)c1ccc([N+](=O)[O-])o1 | > 4 | 12 (≈ 34.3 µM) | 2 (≈ 5.71 µM) | 128 (≈ 365 µM) | 4 (≈ 11.4 µM) | 2 (≈ 5.71 µM) | 32 (≈ 91.4 µM) | 0.06 (≈ 0.171 µM) | 0.5 (≈ 1.43 µM) | 32 (≈ 91.4 µM) | 256 (≈ 731 µM)
12 | O=C(Nc1ccc(Cl)c(S(=O)(=O)Nc2cccc(Cl)c2)c1)c1ccc([N+](=O)[O-])o1 | 1.5 (≈ 3.29 µM) | 12 (≈ 26.3 µM) | 1.5 (≈ 3.29 µM) | 128 (≈ 281 µM) | 1.5 (≈ 3.29 µM) | 1.5 (≈ 3.29 µM) | 32 (≈ 70.1 µM) | 0.06 (≈ 0.132 µM) | 0.5 (≈ 1.1 µM) | 32 (≈ 70.1 µM) | 256 (≈ 561 µM)
13 | CCCc1cc(O)nc(N2NC(C)=CC2NC(=O)c2cccs2)n1 (stereo not given) | 1 (≈ 2.89 µM) | > 256 | 1 (≈ 2.89 µM) | > 256 | 1 (≈ 2.89 µM) | 1 (≈ 2.89 µM) | > 256 | 0.25 (≈ 0.724 µM) | 0.25 (≈ 0.724 µM) | > 256 | > 256
14 | Cc1ccccc1NS(=O)(=O)c1ccc2c(c1)NC(=O)C(C)S2 (stereo not given) | 1.2 (≈ 3.44 µM) | > 256 | 1.2 (≈ 3.44 µM) | > 256 | 1.2 (≈ 3.44 µM) | 1.2 (≈ 3.44 µM) | > 256 | < 0.03 | > 64 | > 256 | > 256
15 | O=C(Nc1cccc(Cl)c1)c1cc(Br)cc(Br)c1O | 8 (≈ 19.7 µM) | 16 (≈ 39.5 µM) | 2 (≈ 4.93 µM) | 16 (≈ 39.5 µM) | 2 (≈ 4.93 µM) | 2 (≈ 4.93 µM) | 16 (≈ 39.5 µM) | < 0.03 | 0.5 (≈ 1.23 µM) | 16 (≈ 39.5 µM) | 8 (≈ 19.7 µM)
16 | COC(=O)c1c(NC(=O)c2ccc([N+](=O)[O-])o2)sc2c1CC(C)(C)NC2(C)C | 2 (≈ 4.91 µM) | 12 (≈ 29.5 µM) | 4 (≈ 9.82 µM) | 128 (≈ 314 µM) | 2 (≈ 4.91 µM) | 2 (≈ 4.91 µM) | 32 (≈ 78.5 µM) | 0.06 (≈ 0.147 µM) | 0.5 (≈ 1.23 µM) | 32 (≈ 78.5 µM) | 256 (≈ 628 µM)
17 | O=C(Nc1cc(Cl)c(Cl)c(Cl)c1)c1cc(Cl)cc(Cl)c1O | 0.125 (≈ 0.324 µM) | 16 (≈ 41.5 µM) | 1 (≈ 2.59 µM) | 16 (≈ 41.5 µM) | 0.5 (≈ 1.3 µM) | 0.125 (≈ 0.324 µM) | 16 (≈ 41.5 µM) | < 0.03 | 0.5 (≈ 1.3 µM) | 16 (≈ 41.5 µM) | 8 (≈ 20.8 µM)
18 | Cc1c(CC(=O)N2CCC(C(=O)O)(c3ccccc3)CC2)c(=O)oc2c(C)c3occ(-c4ccc(Cl)cc4)c3cc12 | 2.5 (≈ 4.39 µM) | > 256 | 2.5 (≈ 4.39 µM) | > 256 | 2.5 (≈ 4.39 µM) | 2.5 (≈ 4.39 µM) | > 256 | > 64 | 1 (≈ 1.75 µM) | > 256 | > 256
19 | CCc1ccccc1NS(=O)(=O)c1ccc2c(c1)NC(C)CC(=O)S2 (stereo not given) | > 64 | > 256 | 4 (≈ 10.6 µM) | > 256 | 8 (≈ 21.2 µM) | 2 (≈ 5.31 µM) | > 256 | < 0.03 | > 64 | > 256 | > 256
20 | O=C(Nc1nnc(-c2ccccc2Cl)o1)c1nc2ccccc2s1 | 32 (≈ 89.7 µM) | > 256 | 2 (≈ 5.61 µM) | > 256 | 2 (≈ 5.61 µM) | 2 (≈ 5.61 µM) | > 256 | 0.5 (≈ 1.4 µM) | 0.5 (≈ 1.4 µM) | > 256 | > 256
21 | O=C1c2cccc3c([N+](=O)[O-])ccc(c23)C(=O)N1Cc1cccnc1 | 8 (≈ 24 µM) | > 256 | 8 (≈ 24 µM) | > 256 | 2 (≈ 6 µM) | 8 (≈ 24 µM) | > 256 | 4 (≈ 12 µM) | 4 (≈ 12 µM) | > 256 | > 256
22 | Cc1c(CC(=O)N[C@@H](C(=O)O)C(C)C)c(=O)oc2c(C)c3occ(-c4ccc(Cl)cc4)c3cc12 | 2.5 (≈ 5.19 µM) | > 256 | 2.5 (≈ 5.19 µM) | > 256 | 1.25 (≈ 2.59 µM) | 1.25 (≈ 2.59 µM) | > 256 | > 64 | 1 (≈ 2.07 µM) | > 256 | > 256
23 | CCc1ccccc1NS(=O)(=O)c1ccc2c(c1)NCC(C)C(=O)S2 (stereo not given) | > 64 | > 256 | 4 (≈ 10.6 µM) | > 256 | 2 (≈ 5.31 µM) | 2 (≈ 5.31 µM) | > 256 | < 0.03 | > 64 | > 256 | > 256
24 | Cc1c(CC(=O)N[C@@H](C)C(=O)O)c(=O)oc2c(C)c3occ(-c4ccc(Cl)cc4)c3cc12 | 1.25 (≈ 2.75 µM) | > 256 | 0.3 (≈ 0.661 µM) | > 256 | 1.25 (≈ 2.75 µM) | 0.3 (≈ 0.661 µM) | > 256 | > 64 | 1 (≈ 2.2 µM) | > 256 | > 256
25 | O=C1c2cc([N+](=O)[O-])cc3cc([N+](=O)[O-])cc(c23)C(=O)N1c1ccc(O)cc1 | 0.3 (≈ 0.791 µM) | > 256 | 2.5 (≈ 6.59 µM) | > 256 | 2.5 (≈ 6.59 µM) | 2.5 (≈ 6.59 µM) | > 256 | 4 (≈ 10.5 µM) | 4 (≈ 10.5 µM) | > 256 | > 256

— ChEMBL document CHEMBL1629439, “High-throughput identification of antibacterials against methicillin-resistant Staphylococcus aureus (MRSA) and the transglycosylase” (Bioorg Med Chem, 2010)
